From ChEMBL document CHEMBL1140385, “Synthesis and antibacterial activity of 3-substituted-6-(3-ethyl-4-methylanilino)uracils” (J Med Chem, 2005)
pKi: −log10 of the molar value. ≈ marks a conversion by molar mass, not a printed value.

Key:
[1] = Maximum time taken to reach Cmax was determined in mouse after peroral administration at 200 mg/kg; assay type: ADME, organism-based; design: dose 200 mg/kg, route oral; conditions: in vivo, po
Outline: (§1)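 A single 200 mg/kg gavage dose in KOH-neutralized PBS was given to male Swiss-Webster mice. Blood was taken by cardiac puncture under halothane before dosing and at 15, 30, 60, 120 and 180 min. Heparinized plasma was deproteinized with equal-volume MeCN and quantified by C18 HPLC (282 nm) against a standard curve from compound-spiked plasma.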

Enterococcus faecalis [2] = test: In vitro minimum inhibitory concentration against Enterococcus faecalis upon incubation at 37 degree C for 16 to 24 hr by dissolving in DMSO (1%); assay type: functional
Outline: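 Log-phase E. faecalis was grown in brain-heart infusion broth and seeded at (3-7) × 10^5 CFU/mL. Duplicate 2-fold dilutions ran from 20 to 1.25 µg/mL, final 1% DMSO. After 16-24 h at 37 °C with shaking, OD600 was read.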

[3] = Area under the plasma concentration curve determined in mouse after peroral administration at 200 mg/kg; assay type: ADME, organism-based; design: dose 200 mg/kg, route oral; conditions: in vivo, po; outline: as §1
Staphylococcus aureus [4] = test: In vitro minimum inhibitory concentration against Methicillin-resistant Staphylococcus aureus upon incubation at 37 degree C for 16 to 24 hr by dissolving in DMSO (1%); assay type: functional
Outline: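 Broth microdilution (modified NCCLS M7-A4). Staphylococci grown to log phase in Luria broth, seeded at (3-7) × 10⁵ CFU/mL. Compounds 2-fold diluted from DMSO stocks, 20 to 1.25 µg/mL, final 1% DMSO, in duplicate. Incubated 37 °C, 16-24 h, with shaking. OD600 read.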

[5] = molecular target: DNA polymerase III PolC-type (Bacillus subtilis (strain 168), UniProt P13267); test: Inhibitory concentration against Bacillus subtilis DNA polymerase IIIC using [3H]dTMP 250 pM (30 degree C for 10 min)
Outline: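 Homogeneous recombinant B. subtilis pol IIIC, 0.025-0.06 units, acted on activated calf thymus DNA with Mg2+, DTT, glycerol, dATP, dCTP, dTTP and [3H]dTTP, without dGTP. Compounds were serially diluted from DMSO. Reactions ran 10 min at 30 °C, were stopped with TCA-pyrophosphate, and the filter-collected precipitate was scintillation counted. Apparent Ki was read directly from this truncated assay; average standard deviation ±44%.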

[6] = Area under the plasma concentration curve determined in mouse after intravenous administration at 20 mg/kg; assay type: ADME, organism-based; design: dose 20 mg/kg, route intravenous; conditions: in vivo
Outline: (§2)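 Male Swiss-Webster mice (20-24 g) got a 20 mg/kg tail-vein iv bolus, either in 30% aqueous HP-β-cyclodextrin or in PBS neutralized with KOH. Groups of three were bled by cardiac puncture under halothane before dosing and at 2, 5, 15, 30, 60 and 120 min. Heparinized plasma was MeCN-treated and run on C18 HPLC at 282 nm against a spiked-plasma standard curve.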

[7] = Maximum plasma concentration in mouse after peroral administration at 200 mg/kg; assay type: ADME, organism-based; design: dose 200 mg/kg, route oral; conditions: po; outline: as §1
Staphylococcus aureus [8] = test: Serum effect on MIC against Staphylococcus aureus (Smith) as ratio of MIC value in presence and absence of 50% fetal calf serum; assay type: functional
Outline: (§3)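 Broth microdilution MIC was repeated with 50% fetal calf serum added to the growth medium (LB for S. aureus, brain-heart infusion broth for E. faecalis). The inoculum was (3-7) × 10^5 CFU/mL in 1% DMSO, incubated at 37 °C for 16-24 h, and read by OD600. The serum effect is the MIC with serum relative to the MIC without serum.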

[9] = Area under the plasma concentration curve determined in mouse after subcutaneous administration at 200 mg/kg; assay type: ADME, organism-based; design: dose 200 mg/kg, route subcutaneous; conditions: in vivo, sc
Outline: (§4)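 Male Swiss-Webster mice got single sc doses of 20 or 60 mg/kg in 30% aqueous HP-β-cyclodextrin, or 20, 200 or 400 mg/kg in KOH-neutralized PBS. Groups of three were bled by cardiac puncture before dosing and at 5, 15, 30, 60, 120 and 180 min, plus 360 min at 400 mg/kg. Plasma drug was measured by C18 reverse-phase HPLC at 282 nm against a spiked-plasma standard curve.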

Staphylococcus aureus [10] = test: In vitro minimum inhibitory concentration against Staphylococcus aureus upon incubation at 37 degree C for 16 to 24 hr by dissolving in DMSO (1%); assay type: functional
Enterococcus faecium [11] = test: In vitro minimum inhibitory concentration against Enterococcus fecium upon incubation at 37 degree C for 16 to 24 hr by dissolving in DMSO (1%); assay type: functional
Outline: (§5)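 Broth microdilution (modified NCCLS M7-A4). Enterococci grown to log phase in brain-heart infusion broth, seeded at (3-7) × 10⁵ CFU/mL. Compounds 2-fold diluted from DMSO stocks, 20 to 1.25 µg/mL, final 1% DMSO, in duplicate. Incubated 37 °C, 16-24 h, with shaking. OD600 read.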

[12] = Half life in mouse after peroral administration at 200 mg/kg; assay type: ADME, organism-based; design: dose 200 mg/kg, route oral; conditions: in vivo, po; outline: as §1
Staphylococcus aureus [13] = test: Effect on survival of staphylococcus aureus (Smith) ip-infected mice at a concentration 20 mg/kg; assay type: functional
Outline: (§6)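 Male pathogen-free Swiss-Webster mice (20-24 g), groups of five, infected ip with ca. 10⁸ CFU log-phase S. aureus Smith (grown 37 °C in LB, washed, in 0.5 mL LB). Single ip dose 15 min post-infection, in 10% DMSO/peanut oil or PBS. Survivors counted at 72 h post-infection.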

Enterococcus faecium [14] = test: In vitro minimum inhibitory concentration against Vancomycin resistant Enterococci faecium upon incubation at 37 degree C for 16 to 24 hr by dissolving in DMSO (1%); assay type: functional; outline: as §5
Enterococcus faecalis [15] = test: Serum effect on MIC of compound was measured against Enterococcus faecalis as ratio of MIC value in presence and absence of 50% fetal calf serum; assay type: functional; outline: as §3
[16] = Area under the plasma concentration curve determined in mouse after subcutaneous administration at 20 mg/kg; assay type: ADME, organism-based; design: dose 20 mg/kg, route subcutaneous; conditions: in vivo, sc; outline: as §4
Staphylococcus aureus [17] = test: Effect on survival of staphylococcus aureus (Smith) ip-infected mice at a concentration 10 mg/kg; assay type: functional; outline: as §6
[18] = Area under the plasma concentration curve determined in mouse after subcutaneous administration at 400 mg/kg; assay type: ADME, organism-based; design: dose 400 mg/kg, route subcutaneous; conditions: in vivo, sc; outline: as §4
Bacillus subtilis = test: In vitro minimum inhibitory concentration against Bacillus subtilis upon incubation at 37 degree C for 16 to 24 h; assay type: functional
Staphylococcus aureus [19] = test: In vitro minimum inhibitory concentration against Staphylococcus aureus (Smith) upon incubation at 37 degree C for 16 to 24 hr by dissolving in DMSO (1%); assay type: functional
Staphylococcus aureus [20] = test: Effect on survival of staphylococcus aureus (Smith) ip-infected mice at 20 mg/kg; assay type: functional; outline: as §6
[21] = Maximum time taken to reach Cmax was determined in mouse after subcutaneous administration at 60 mg/kg; assay type: ADME, organism-based; design: dose 60 mg/kg, route subcutaneous; conditions: in vivo, sc; outline: as §4
[22] = Maximum plasma concentration in mouse after intravenous administration at 20 mg/kg; assay type: ADME, organism-based; design: dose 20 mg/kg, route intravenous; outline: as §2
[23] = Half life in mouse after subcutaneous administration at 20 mg/kg; assay type: ADME, organism-based; design: dose 20 mg/kg, route subcutaneous; conditions: in vivo, sc; outline: as §4
[24] = Area under the plasma concentration curve determined in mouse after subcutaneous administration at 60 mg/kg; assay type: ADME, organism-based; design: dose 60 mg/kg, route subcutaneous; conditions: in vivo, sc; outline: as §4
[25] = Maximum plasma concentration in mouse after subcutaneous administration at 20 mg/kg; assay type: ADME, organism-based; design: dose 20 mg/kg, route subcutaneous; conditions: sc; outline: as §4
[26] = Maximum plasma concentration in mouse after subcutaneous administration at 60 mg/kg; assay type: ADME, organism-based; design: dose 60 mg/kg, route subcutaneous; conditions: sc; outline: as §4
[27] = Maximum time taken to reach Cmax was determined in mouse after subcutaneous administration at 20 mg/kg; assay type: ADME, organism-based; design: dose 20 mg/kg, route subcutaneous; conditions: in vivo, sc; outline: as §4
[28] = Half life in mouse after intravenous administration at 20 mg/kg; assay type: ADME, organism-based; design: dose 20 mg/kg, route intravenous; conditions: in vivo; outline: as §2

Sequence of DNA polymerase III PolC-type (P13267 whole entry, the tested form may be a part): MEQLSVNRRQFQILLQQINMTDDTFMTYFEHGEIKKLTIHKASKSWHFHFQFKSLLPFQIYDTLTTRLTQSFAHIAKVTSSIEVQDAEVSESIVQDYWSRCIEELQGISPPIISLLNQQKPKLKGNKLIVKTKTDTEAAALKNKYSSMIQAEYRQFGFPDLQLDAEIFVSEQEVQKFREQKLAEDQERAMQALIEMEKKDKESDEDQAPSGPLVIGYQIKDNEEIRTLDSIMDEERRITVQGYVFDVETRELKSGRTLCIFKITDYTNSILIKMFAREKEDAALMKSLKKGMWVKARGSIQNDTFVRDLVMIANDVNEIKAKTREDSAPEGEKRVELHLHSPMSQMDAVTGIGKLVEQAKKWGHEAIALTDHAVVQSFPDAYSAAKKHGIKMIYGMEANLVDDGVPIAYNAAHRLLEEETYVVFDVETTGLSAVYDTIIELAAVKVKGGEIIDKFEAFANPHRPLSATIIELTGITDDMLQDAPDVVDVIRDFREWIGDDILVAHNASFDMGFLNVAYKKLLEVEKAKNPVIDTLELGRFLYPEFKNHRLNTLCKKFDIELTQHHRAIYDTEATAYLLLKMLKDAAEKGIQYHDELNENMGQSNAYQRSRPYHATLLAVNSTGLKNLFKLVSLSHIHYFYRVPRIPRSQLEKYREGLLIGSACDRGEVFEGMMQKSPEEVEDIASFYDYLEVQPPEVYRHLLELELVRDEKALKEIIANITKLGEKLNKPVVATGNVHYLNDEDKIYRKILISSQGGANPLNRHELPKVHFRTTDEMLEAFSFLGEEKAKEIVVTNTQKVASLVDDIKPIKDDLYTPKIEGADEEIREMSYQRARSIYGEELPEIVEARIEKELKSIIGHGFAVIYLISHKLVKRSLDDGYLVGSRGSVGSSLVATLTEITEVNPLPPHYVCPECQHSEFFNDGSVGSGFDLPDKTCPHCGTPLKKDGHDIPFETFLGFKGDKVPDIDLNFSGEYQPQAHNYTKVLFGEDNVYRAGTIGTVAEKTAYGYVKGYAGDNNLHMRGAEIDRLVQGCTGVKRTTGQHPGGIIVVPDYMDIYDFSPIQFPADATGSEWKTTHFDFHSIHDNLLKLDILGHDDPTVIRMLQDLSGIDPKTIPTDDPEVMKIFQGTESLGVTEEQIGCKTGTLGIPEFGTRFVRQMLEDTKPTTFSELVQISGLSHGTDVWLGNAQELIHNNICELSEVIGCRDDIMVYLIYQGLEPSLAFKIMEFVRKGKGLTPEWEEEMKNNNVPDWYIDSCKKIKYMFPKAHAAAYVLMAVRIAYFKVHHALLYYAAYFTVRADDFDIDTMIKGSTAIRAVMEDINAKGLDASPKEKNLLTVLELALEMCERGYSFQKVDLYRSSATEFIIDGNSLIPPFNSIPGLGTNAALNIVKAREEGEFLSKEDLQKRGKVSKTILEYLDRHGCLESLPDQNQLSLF

SMILES | MIC (Enterococcus faecalis [2]) | MIC (Staphylococcus aureus [4]) | pKi [5] | MIC+/MIC- (Staphylococcus aureus [8]) | MIC (Staphylococcus aureus [10]) | MIC (Enterococcus faecium [11]) | MIC (Enterococcus faecium [14]) | MIC+/MIC- (Enterococcus faecalis [15]) | Activity (Staphylococcus aureus [17]) | MIC (Bacillus subtilis) | MIC (Staphylococcus aureus [19]) | further results
CCc1cc(Nc2cc(=O)n(CCCCN3CCOCC3)c(=O)[nH]2)ccc1C.Cl | 5 µg/mL | 10 µg/mL | 7.28 | 1.7 | 10 µg/mL | 10 µg/mL | 5 µg/mL | 2 | 4 | – | – | Tmax [1]: 60 min; AUC [3]: 15400 ng·h/mL; AUC [6]: 3900 ng·h/mL; Cmax [7]: 7300 ng/mL; AUC [9]: 26900 ng·h/mL; half-life [12]: 111 min; Activity (Staphylococcus aureus [13]): 5; AUC [16]: 6770 ng·h/mL; AUC [18]: 50700 ng·h/mL
CCc1cc(Nc2cc(=O)n(CCCCCCCCN3CCOCC3)c(=O)[nH]2)ccc1C | 10 µg/mL (≈ 22.6 µM) | 20 µg/mL (≈ 45.2 µM) | 7.12 | >7.1 | 10 µg/mL (≈ 22.6 µM) | 10 µg/mL (≈ 22.6 µM) | 5 µg/mL (≈ 11.3 µM) | >12.8 | – | 2.5 µg/mL (≈ 5.65 µM) | 10 µg/mL (≈ 22.6 µM) | –
CCc1cc(Nc2cc(=O)n(CCCCN3CCOCC3)c(=O)[nH]2)ccc1C | 5 µg/mL (≈ 12.9 µM) | 10 µg/mL (≈ 25.9 µM) | – | 2.3 | 10 µg/mL (≈ 25.9 µM) | 2.5 µg/mL (≈ 6.47 µM) | 5 µg/mL (≈ 12.9 µM) | 3.2 | 2 | – | – | Activity (Staphylococcus aureus [20]): 4
CCc1cc(Nc2cc(=O)n(CCOCCOc3ccccc3)c(=O)[nH]2)ccc1C | 5 µg/mL (≈ 12.2 µM) | 20 µg/mL (≈ 48.8 µM) | 7.25 | >5.6 | 20 µg/mL (≈ 48.8 µM) | 2.5 µg/mL (≈ 6.11 µM) | 5 µg/mL (≈ 12.2 µM) | – | – | < 1.25 µg/mL | 20 µg/mL (≈ 48.8 µM) | –
CCc1cc(Nc2cc(=O)n(CCCCO)c(=O)[nH]2)ccc1C | 5 µg/mL (≈ 15.8 µM) | 5 µg/mL (≈ 15.8 µM) | 7.26 | 7.5 | – | 5 µg/mL (≈ 15.8 µM) | 5 µg/mL (≈ 15.8 µM) | – | 3 | – | 5 µg/mL (≈ 15.8 µM) | Tmax [21]: 15 min; Cmax [22]: 53000 ng/mL; half-life [23]: 29.3 min; AUC [6]: 4800 ng·h/mL; AUC [24]: 20200 ng·h/mL; Cmax [25]: 5100 ng/mL; Cmax [26]: 13000 ng/mL; Tmax [27]: 15 min; Activity (Staphylococcus aureus [13]): 5; AUC [16]: 7780 ng·h/mL; half-life [28]: 33 min
CCc1cc(Nc2cc(=O)n(CCOCCOC)c(=O)[nH]2)ccc1C | 5 µg/mL (≈ 14.4 µM) | 5 µg/mL (≈ 14.4 µM) | – | 5.5 | 5 µg/mL (≈ 14.4 µM) | 5 µg/mL (≈ 14.4 µM) | 5 µg/mL (≈ 14.4 µM) | – | 2 | – | – | –
CCc1cc(Nc2cc(=O)n(CCCC#N)c(=O)[nH]2)ccc1C | 5 µg/mL (≈ 16 µM) | 5 µg/mL (≈ 16 µM) | – | 5.4 | 5 µg/mL (≈ 16 µM) | 5 µg/mL (≈ 16 µM) | 5 µg/mL (≈ 16 µM) | – | 2 | – | – | –
CCc1cc(Nc2cc(=O)n(CCOC)c(=O)[nH]2)ccc1C | 5 µg/mL (≈ 16.5 µM) | 5 µg/mL (≈ 16.5 µM) | 6.90 | 6.9 | 2.5 µg/mL (≈ 8.24 µM) | 2.5 µg/mL (≈ 8.24 µM) | 2.5 µg/mL (≈ 8.24 µM) | – | – | < 1.25 µg/mL | 2.5 µg/mL (≈ 8.24 µM) | –
